Measurements reported in ChEMBL document CHEMBL3779764, “Identification and Structure-Activity Relationships of Diarylhydrazides as Novel Potent and Selective Human Enterovirus Inhibitors” (J Med Chem, 2016).

Tests used:
[1] = Cytotoxicity against african green monkey Vero cells assessed as reduction in cell viability after 24 to 36 hrs by MTS-based CPE reduction assay; settings: chlorocebus sabaeus
Outline: (§1)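 Noninfected Vero or RD cells exposed to serial compound dilutions under the CPE-assay conditions (37 °C, 24-36 h). Viability measured by MTS/PMS absorbance at 498 nm. CC50 is the concentration causing 50% death of noninfected cells.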

[2] = tested on: Enterovirus A71; test: Antiviral activity against Human enterovirus 71 infected in monkey African green Vero cells by MTS-based CPE reduction assay; format: functional, organism-based
Outline: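 Vero cells (5 × 10^5) seeded, then given serial compound dilutions plus 100 TCID50 EV71. Incubated at 37 °C for 24-36 h until complete CPE in the virus-infected, compound-free control. Viability read by MTS/PMS at 498 nm. EC50 is the concentration inhibiting virus-induced CPE by 50%. At least three repeats.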

[3] = Selectivity index, ratio of CC50 for african green monkey Vero cells to EC50 for Enterovirus 71; format: toxicity, cell-based; settings: read-out: Ratio CC50/EC50
Outline: (§2)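 Selectivity index is CC50/EC50, both taken from MTS-based CPE reduction assays in the same cell line (Vero or RD).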

[4] = tested on: Enterovirus A71; test: Antiviral activity against Enterovirus 71 infected in human RD cells after 24 to 36 hrs by MTS-based CPE reduction assay; format: functional, organism-based
Outline: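 RD cells given serial compound dilutions with EV71. Incubated at 37 °C for 24-36 h until full CPE in the virus control. Viability read by MTS/PMS at 498 nm. EC50 is the concentration giving 50% inhibition of virus-induced CPE. At least three independent experiments.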

[5] = tested on: RD; test: Cytotoxicity against human RD cells assessed as reduction in cell viability after 24 to 36 hrs by MTS-based CPE reduction assay; format: functional; outline: as §1
[6] = Selectivity index, ratio of CC50 for human RD cells to EC50 for Enterovirus 71; format: toxicity, cell-based; settings: read-out: Ratio CC50/EC50; outline: as §2
[7] = Enterovirus A, Vero, read-out: EC50
[8] = Enterovirus A, RD, read-out: EC50

Structure (SMILES)	CC50 [1]	EC50 [2, 7]	selectivity ratio [3]	EC50 [4, 8]	CC50 [5]	selectivity ratio [6]	EC50 ([2]; vero)	EC50 ([4]; rd)
COc1ccc(C(=O)NNc2c(C)cccc2Cl)cc1	> 275 µM	5.74 µM	> 47.9	15.4 µM	> 275 µM	> 17.9	–	–
CCCc1ccc(C(=O)NNc2c(C)cccc2Cl)cc1	80.2 µM	0.92 µM	87.2	2.16 µM	113 µM	52.4	–	–
CC(C)(C)c1ccc(C(=O)NNc2c(Cl)cccc2Cl)cc1	30.8 µM	0.47 µM	65.6	0.85 µM	36.7 µM	43.2	–	–
COc1ccc(C(=O)NNc2c(Br)cccc2Br)cc1	> 200 µM	3.32 µM	> 60.2	2.63 µM	> 200 µM	> 76.1	–	–
O=C(NNc1c(Cl)cccc1Cl)c1cccs1	–	> 100 µM	–	> 100 µM	–	–	–	–
CCOc1ccc(NNC(=O)c2c(Cl)cccc2Cl)cc1	–	> 100 µM	–	> 100 µM	–	–	–	–
O=C(NNc1c(Cl)cccc1Cl)c1ccccn1	–	> 100 µM	–	> 100 µM	–	–	–	–
COc1ccccc1C(=O)NNc1c(Cl)cccc1Cl	–	> 100 µM	–	> 100 µM	–	–	–	–
O=C(NNc1c(Cl)cccc1Cl)c1ccc([N+](=O)[O-])cc1	–	–	–	–	–	–	Not Active	Not Active
CCc1ccc(C(=O)NNc2c(C)cccc2Cl)cc1	81.7 µM	6.37 µM	12.8	10.5 µM	105 µM	10	–	–
COc1ccc(C(=O)NNc2c(Cl)cccc2Cl)cc1	> 257 µM	0.68 µM	> 378	1.36 µM	> 257 µM	> 189	–	–
CCc1cccc(CC)c1NNC(=O)c1ccc(C(C)(C)C)cc1	–	> 100 µM	–	> 100 µM	–	–	–	–
CCc1ccc(C(=O)NNc2c(Br)cccc2Br)cc1	> 201 µM	0.93 µM	> 216	1.58 µM	> 201 µM	> 127	–	–
CC(C)(C)c1ccc(C(=O)NNc2c(F)cccc2F)cc1	150 µM	2.19 µM	68.4	4.27 µM	184 µM	43	–	–
O=C(NNc1c(Cl)cccc1Cl)c1cccc(Cl)c1	–	–	–	–	–	–	Not Active	Not Active
Cc1cccc(Cl)c1NNC(=O)c1ccc(N(C)C)cc1	92.8 µM	0.28 µM	332	0.16 µM	106 µM	682	–	–
CCOc1ccc(C(=O)NNc2c(Cl)cc(Cl)cc2Cl)cc1	–	> 100 µM	–	> 100 µM	–	–	–	–
Cc1ccc(C(=O)NNc2c(Cl)cccc2Cl)cc1	> 271 µM	1.28 µM	> 212	0.96 µM	> 271 µM	> 281	–	–
Cc1ccc(C(=O)NNc2c(C)cccc2Cl)cc1	> 291 µM	13 µM	> 22.5	26.9 µM	> 291 µM	> 10.8	–	–
O=C(NNc1c(Cl)cccc1Cl)c1ccccc1	–	> 100 µM	–	> 100 µM	–	–	–	–
O=C(NNc1c(Cl)cccc1Cl)c1ccc(Cl)cc1	–	> 100 µM	–	> 100 µM	–	–	–	–
CCCc1ccc(C(=O)NNc2c(F)cccc2F)cc1	> 276 µM	27.4 µM	> 10.1	51.4 µM	> 276 µM	> 5.4	–	–
COc1ccc(C(=O)NNc2c(C)cccc2C)cc1	> 296 µM	12.3 µM	> 24	29 µM	> 296 µM	> 10.2	–	–

Structure (SMILES)	CC50 [1]	EC50 [2, 7]	selectivity ratio [3]	EC50 [4, 8]	CC50 [5]	selectivity ratio [6]	EC50 ([2]; vero)	EC50 ([4]; rd)
CCOc1ccc(C(=O)NNc2c(F)cccc2F)cc1	> 274 µM	66.7 µM	> 4.1	> 100 µM	–	–	–	–
CCOc1ccc(C(=O)NNc2c(Br)cccc2Br)cc1	> 193 µM	0.37 µM	> 522	0.53 µM	> 193 µM	> 362	–	–
CCCc1ccc(C(=O)NNc2c(Br)cccc2Br)cc1	> 194 µM	3.54 µM	> 54.8	4.62 µM	> 194 µM	> 42	–	–
CCCc1ccc(C(=O)NNc2c(Cl)cccc2Cl)cc1	> 248 µM	0.42 µM	> 589	0.44 µM	> 248 µM	> 562	–	–
O=C(NNc1c(Cl)cccc1Cl)c1ccc(Br)cc1	–	–	–	–	–	–	Not Active	Not Active
CC(C)c1cccc(C(C)C)c1NNC(=O)c1ccc(C(C)(C)C)cc1	–	> 100 µM	–	> 100 µM	–	–	–	–
Cc1cccc(C)c1NNC(=O)c1ccc(N(C)C)cc1	> 282 µM	0.29 µM	> 974	0.69 µM	> 282 µM	> 411	–	–
COc1ccccc1C(=O)NNc1c(Br)cccc1Br	109 µM	54.2 µM	2	> 100 µM	–	–	–	–
O=C(NNc1c(Cl)cccc1Cl)c1ccc(F)cc1	–	–	–	–	–	–	Not Active	Not Active
N#Cc1ccc(C(=O)NNc2c(Cl)cccc2Cl)cc1	–	–	–	–	–	–	Not Active	Not Active
CN(C)c1ccc(C(=O)NNc2c(F)cccc2F)cc1	> 275 µM	17.9 µM	> 15.3	23.5 µM	> 275 µM	> 11.7	–	–
CCCc1ccc(C(=O)NNc2c(C)cccc2C)cc1	> 283 µM	0.95 µM	> 298	2.64 µM	> 283 µM	> 107	–	–
COc1ccc(C(=O)NNc2c(F)cccc2F)cc1	> 288 µM	74 µM	> 3.9	> 100 µM	–	–	–	–
Cc1ccc(C(=O)NNc2c(Br)cccc2Br)cc1	146 µM	10.8 µM	13.5	24.7 µM	163 µM	6.6	–	–
CSc1ccc(C(=O)NNc2c(C)cccc2Cl)cc1	107 µM	6.13 µM	17.4	15.4 µM	134 µM	8.7	–	–
COc1cccc(OC)c1NNC(=O)c1ccc(C(C)(C)C)cc1	> 244 µM	10.4 µM	> 23.4	27.4 µM	> 244 µM	> 8.9	–	–
CCOc1ccc(C(=O)NNc2c(Cl)cccc2Cl)cc1	> 246 µM	0.33 µM	> 746	0.37 µM	> 246 µM	> 665	–	–
CCc1ccc(C(=O)NNc2c(C)cccc2C)cc1	135 µM	1.57 µM	86.2	2.75 µM	164 µM	59.7	–	–
Cc1cccc(Cl)c1NNC(=O)c1ccc(C(C)(C)C)cc1	49.2 µM	0.79 µM	62.3	0.97 µM	63.2 µM	65.1	–	–
O=C(NNc1c(Br)cccc1Br)c1ccccc1	> 216 µM	0.86 µM	> 251	2.43 µM	> 216 µM	> 89.1	–	–
CCOc1ccc(C(=O)NNc2c(C)cccc2Cl)cc1	> 262 µM	0.39 µM	> 673	0.82 µM	> 262 µM	> 319	–	–
CCc1ccc(C(=O)NNc2c(Cl)cccc2Cl)cc1	> 259 µM	0.94 µM	> 275	1.68 µM	> 259 µM	> 154	–	–
Cc1ccc(C(=O)NNc2c(C)cccc2C)cc1	> 315 µM	5.31 µM	> 59.2	13.6 µM	> 315 µM	> 23.2	–	–
